Results reported in ChEMBL document CHEMBL5724801, “EUbOPEN Chemogenomics Library - Multiplex” (2024).
“And” between values parts separate entries of the source, which are not always exact repeats. Equal values may be shown once.

Test system: U2OS
Assay: Multiplex assay against U2OS
Assay type: toxicity, cell-based
Details: human
In short: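 Per cents of healthy-nucleus cells form the tubulin, mitochondrial-mass and membrane-permeability phenotype values. Live cells were stained at seeding with Hoechst33342, BioTracker Green Microtubule Cytoskeleton Dye, MitoTracker Red and Annexin V Alexa Fluor 680. After compound addition they were imaged on a CQ1 microscope at 37°C and 5% CO2, and CellPathfinder machine-learning gating split them into Hoechst high-intensity objects or normal cells, normal cells into healthy, pyknosed or fragmented nuclei, and pyknosed cells into mitotic or apoptotic.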

[1] = 12 h, 1 µM, compound concentration 1 uM
[2] = 12 h, 10 µM, compound concentration 10 uM
[3] = 24 h, 1 µM, compound concentration 1 uM
[4] = 24 h, 10 µM, compound concentration 10 uM
[5] = 48 h, 1 µM, compound concentration 1 uM
[6] = 48 h, 10 µM, compound concentration 10 uM

O=C(NCCN1CCC(n2c(=O)[nH]c3cc(Cl)ccc32)CC1)c1ccc(F)cc1 [HALOPEMIDE]
Population Apoptotic (%) [1]: 95% and 50% | Population Fragmented Nuclei (%) [1]: 24% and 13% | Population Healthy Nuclei (%) [1]: 65% and 79% | Population Hoechst High Intensity Objects (%) [1]: 1% and 0% | Population Membrane Permeable-Phenotype (%) [1]: 6% and 7% | Population Mitochondria Different-Phenotype (%) [1]: 1% and 2% | Population Normal (%) [1]: 98% and 100% | Population Pyknosed Nuclei (%) [1]: 10% and 7% | Population Tubulin-Different-Phenotype (%) [1]: 2% and 3% | Total Cell Count [1]: 209 and 105 | Population Apoptotic (%) [2]: 68% and 61% | Population Fragmented Nuclei (%) [2]: 19% and 12% | Population Healthy Nuclei (%) [2]: 65% and 78% | Population Hoechst High Intensity Objects (%) [2]: 4% and 1% | Population Membrane Permeable-Phenotype (%) [2]: 23% and 26% | Population Mitochondria Different-Phenotype (%) [2]: 11% and 32% | Population Mitotic Cells (%) [2]: 31% and 38% | Population Normal (%) [2]: 95% and 98% | Population Pyknosed Nuclei (%) [2]: 15% and 8% | Population Tubulin-Different-Phenotype (%) [2]: 15% and 27% | Total Cell Count [2]: 244 and 152 | Population Apoptotic (%) [3]: 91% and 81% | Population Fragmented Nuclei (%) [3]: 22% and 15% | Population Healthy Nuclei (%) [3]: 68% and 72% | Population Hoechst High Intensity Objects (%) [3]: 1% and 0% | Population Membrane Permeable-Phenotype (%) [3]: 6% and 10% | Population Mitochondria Different-Phenotype (%) [3]: 1% and 3% | Population Mitotic Cells (%) [3]: 8% and 18% | Population Normal (%) [3]: 98% and 99% | Population Pyknosed Nuclei (%) [3]: 9% and 12% | Population Tubulin-Different-Phenotype (%) [3]: 1% and 8% | Total Cell Count [3]: 241 and 132 | Population Apoptotic (%) [4]: 75% and 63% | Population Fragmented Nuclei (%) [4]: 17% and 16% | Population Healthy Nuclei (%) [4]: 64% and 71% | Population Hoechst High Intensity Objects (%) [4]: 2% and 3% | Population Membrane Permeable-Phenotype (%) [4]: 15% and 26% | Population Mitochondria Different-Phenotype (%) [4]: 10% and 23% | Population Mitotic Cells (%) [4]: 25% and 36% | Population Normal (%) [4]: 97% and 96% | Population Pyknosed Nuclei (%) [4]: 18% and 12% | Population Tubulin-Different-Phenotype (%) [4]: 7% and 21% | Total Cell Count [4]: 271 and 159 | Population Apoptotic (%) [5]: 68% and 95% | Population Fragmented Nuclei (%) [5]: 16% and 17% | Population Healthy Nuclei (%) [5]: 75% and 69% | Population Hoechst High Intensity Objects (%) [5]: 2% and 1% | Population Membrane Permeable-Phenotype (%) [5]: 4% and 9% | Population Mitochondria Different-Phenotype (%) [5]: 2% and 5% | Population Normal (%) [5]: 97% and 98% | Population Pyknosed Nuclei (%) [5]: 7% and 12% | Population Tubulin-Different-Phenotype (%) [5]: 2% and 6% | Total Cell Count [5]: 337 and 187 | Population Apoptotic (%) [6]: 81% and 77% | Population Fragmented Nuclei (%) [6]: 15% and 13% | Population Healthy Nuclei (%) [6]: 69% and 67% | Population Hoechst High Intensity Objects (%) [6]: 3% and 6% | Population Membrane Permeable-Phenotype (%) [6]: 10% and 16% | Population Mitochondria Different-Phenotype (%) [6]: 5% and 12% | Population Mitotic Cells (%) [6]: 18% and 22% | Population Normal (%) [6]: 96% and 93% | Population Pyknosed Nuclei (%) [6]: 14% and 18% | Population Tubulin-Different-Phenotype (%) [6]: 5% and 6% | Total Cell Count [6]: 382 and 197

O=C(NCc1cccc(O)c1)Nc1nc(-c2ccncc2)cs1
Population Apoptotic (%) [1]: 37.74% and 30.77% | Population Fragmented Nuclei (%) [1]: 4.64% and 3.9% | Population Healthy Nuclei (%) [1]: 83.06% and 79.22% | Population Hoechst High Intensity Objects (%) [1]: 0% and 0.65% | Population Membrane Permeable-Phenotype (%) [1]: 0.84% and 1.64% | Population Mitochondria Different-Phenotype (%) [1]: 0.28% and 9.02% | Population Mitotic Cells (%) [1]: 62.26% and 69.23% | Population Normal (%) [1]: 100% and 99.35% | Population Pyknosed Nuclei (%) [1]: 12.3% and 16.88% | Population Tubulin-Different-Phenotype (%) [1]: 1.96% and 0% | Total Cell Count [1]: 431 and 155 | Population Apoptotic (%) [2]: 52.63% and 52.17% | Population Fragmented Nuclei (%) [2]: 2.65% and 6.96% | Population Healthy Nuclei (%) [2]: 82.23% and 73.04% | Population Hoechst High Intensity Objects (%) [2]: 0.26% and 0% | Population Membrane Permeable-Phenotype (%) [2]: 1.61% and 4.76% | Population Mitotic Cells (%) [2]: 47.37% and 47.83% | Population Normal (%) [2]: 99.74% and 100% | Population Pyknosed Nuclei (%) [2]: 15.12% and 20% | Population Tubulin-Different-Phenotype (%) [2]: 2.9% and 0% | Population Apoptotic (%) [3]: 47.5% and 43.18% | Population Fragmented Nuclei (%) [3]: 2.77% and 4.12% | Population Healthy Nuclei (%) [3]: 82.47% and 73.2% | Population Hoechst High Intensity Objects (%) [3]: 0% | Population Membrane Permeable-Phenotype (%) [3]: 1.12% and 3.52% | Population Mitochondria Different-Phenotype (%) [3]: 0% and 5.63% | Population Mitotic Cells (%) [3]: 52.5% and 56.82% | Population Normal (%) [3]: 100% | Population Pyknosed Nuclei (%) [3]: 14.76% and 22.68% | Population Tubulin-Different-Phenotype (%) [3]: 0.67% and 0% | Total Cell Count [3]: 542 and 194 | Population Apoptotic (%) [4]: 44.26% and 50% | Population Fragmented Nuclei (%) [4]: 3.67% and 6.77% | Population Healthy Nuclei (%) [4]: 83.15% and 67.67% | Population Hoechst High Intensity Objects (%) [4]: 0% | Population Membrane Permeable-Phenotype (%) [4]: 1.82% and 5.56% | Population Mitotic Cells (%) [4]: 55.74% and 50% | Population Normal (%) [4]: 100% | Population Pyknosed Nuclei (%) [4]: 13.17% and 25.56% | Population Tubulin-Different-Phenotype (%) [4]: 1.82% and 1.11% | Population Apoptotic (%) [5]: 50.98% and 51.79% | Population Fragmented Nuclei (%) [5]: 4.55% and 3.91% | Population Healthy Nuclei (%) [5]: 84.92% and 77.85% | Population Hoechst High Intensity Objects (%) [5]: 0.1% and 0% | Population Membrane Permeable-Phenotype (%) [5]: 0.12% and 2.09% | Population Mitochondria Different-Phenotype (%) [5]: 0% and 3.35% | Population Mitotic Cells (%) [5]: 49.02% and 48.21% | Population Normal (%) [5]: 99.9% and 100% | Population Pyknosed Nuclei (%) [5]: 10.54% and 18.24% | Population Tubulin-Different-Phenotype (%) [5]: 1.22% and 1.26% | Population Apoptotic (%) [6]: 60.92% and 61.11% | Population Fragmented Nuclei (%) [6]: 2.84% and 9.2% | Population Healthy Nuclei (%) [6]: 84.18% and 68.71% | Population Hoechst High Intensity Objects (%) [6]: 0% | Population Membrane Permeable-Phenotype (%) [6]: 1.6% and 6.25% | Population Mitochondria Different-Phenotype (%) [6]: 0% and 18.75% | Population Mitotic Cells (%) [6]: 39.08% and 38.89% | Population Normal (%) [6]: 100% | Population Pyknosed Nuclei (%) [6]: 12.99% and 22.09% | Population Tubulin-Different-Phenotype (%) [6]: 1.24% and 0.89%

CC(=O)NCC(=O)N1[C@@H]2CC[C@H]1c1ccc(Nc3ncc(C(F)(F)F)c(NC4CCC4)n3)cc12 [PF-03814735]
Population Apoptotic (%) [1]: 43.59% and 56.25% | Population Fragmented Nuclei (%) [1]: 3.86% and 3.61% | Population Healthy Nuclei (%) [1]: 82.46% and 86.75% | Population Hoechst High Intensity Objects (%) [1]: 0% | Population Membrane Permeable-Phenotype (%) [1]: 2.55% and 3.47% | Population Mitochondria Different-Phenotype (%) [1]: 0% and 6.25% | Population Mitotic Cells (%) [1]: 56.41% and 43.75% | Population Normal (%) [1]: 100% | Population Pyknosed Nuclei (%) [1]: 13.68% and 9.64% | Population Tubulin-Different-Phenotype (%) [1]: 2.55% and 1.39% | Total Cell Count [1]: 285 and 166 | Population Apoptotic (%) [2]: 36.84% and 50% | Population Fragmented Nuclei (%) [2]: 4.71% and 6.5% | Population Healthy Nuclei (%) [2]: 58.45% and 47.97% | Population Hoechst High Intensity Objects (%) [2]: 0.28% and 0% | Population Membrane Permeable-Phenotype (%) [2]: 5.69% and 15.25% | Population Mitotic Cells (%) [2]: 63.16% and 50% | Population Normal (%) [2]: 99.72% and 100% | Population Pyknosed Nuclei (%) [2]: 36.84% and 45.53% | Population Tubulin-Different-Phenotype (%) [2]: 7.58% and 8.47% | Total Cell Count [2]: 362 and 123 | Population Apoptotic (%) [3]: 52.86% and 55.56% | Population Fragmented Nuclei (%) [3]: 3.18% and 2.94% | Population Healthy Nuclei (%) [3]: 72.08% and 75.88% | Population Hoechst High Intensity Objects (%) [3]: 0.35% and 0% | Population Membrane Permeable-Phenotype (%) [3]: 1.96% and 5.43% | Population Mitochondria Different-Phenotype (%) [3]: 0% and 7.75% | Population Mitotic Cells (%) [3]: 47.14% and 44.44% | Population Normal (%) [3]: 99.65% and 100% | Population Pyknosed Nuclei (%) [3]: 24.73% and 21.18% | Population Tubulin-Different-Phenotype (%) [3]: 0.49% and 3.88% | Total Cell Count [3]: 284 and 170 | Population Apoptotic (%) [4]: 67.23% and 80% | Population Fragmented Nuclei (%) [4]: 5.92% and 4.1% | Population Healthy Nuclei (%) [4]: 27.04% and 26.23% | Population Hoechst High Intensity Objects (%) [4]: 0% and 0.81% | Population Membrane Permeable-Phenotype (%) [4]: 10.42% and 12.5% | Population Mitotic Cells (%) [4]: 32.77% and 20% | Population Normal (%) [4]: 100% and 99.19% | Population Pyknosed Nuclei (%) [4]: 67.04% and 69.67% | Total Cell Count [4]: 355 and 123 | Population Apoptotic (%) [5]: 69.39% and 73.33% | Population Fragmented Nuclei (%) [5]: 2.78% and 6.88% | Population Healthy Nuclei (%) [5]: 63.19% and 55.62% | Population Hoechst High Intensity Objects (%) [5]: 0.69% and 0% | Population Membrane Permeable-Phenotype (%) [5]: 3.85% and 7.87% | Population Mitochondria Different-Phenotype (%) [5]: 0% and 15.73% | Population Mitotic Cells (%) [5]: 30.61% and 26.67% | Population Normal (%) [5]: 99.31% and 100% | Population Pyknosed Nuclei (%) [5]: 34.03% and 37.5% | Population Tubulin-Different-Phenotype (%) [5]: 6.04% and 10.11% | Total Cell Count [5]: 290 and 160 | Population Apoptotic (%) [6]: 78.97% and 93.41% | Population Fragmented Nuclei (%) [6]: 6.71% and 1.74% | Population Healthy Nuclei (%) [6]: 14.29% and 19.13% | Population Hoechst High Intensity Objects (%) [6]: 0% | Population Membrane Permeable-Phenotype (%) [6]: 18.37% and 31.82% | Population Mitochondria Different-Phenotype (%) [6]: 14.29% and 4.55% | Population Normal (%) [6]: 100% | Population Pyknosed Nuclei (%) [6]: 79.01% and 79.13% | Total Cell Count [6]: 343 and 115
